OX1R antag-1 – antagonists of human orexin 1 receptor (OX1R) | O43613 | OX1R-expressing cells, FRET antagonist read-out | inhibition, % at 6.6 µM | actives 1.8% (n = 330,000) | AID 485270; in the data active = inhibition mostly above about 38%, no sharp cut-off; inactive = mostly below about 40%;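 also: 0% = agonist challenge alone and 100% = reference antagonist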
CHO parental Ca – counter-screen for OX1R antagonists: effect in parental CHO cells; parental CHO-K1, ATP-induced calcium, Fluo-8 fluorescence; inhibition, % at 5.6 µM; actives 0.63% (n = 330,000);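 active = inhibition above that plate's mean sample inhibition plus 3 SD, cut at about 26% in these data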;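 also: 0% = ATP-challenged DMSO wells and 100% = DMSO wells without ATP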
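Test system: untransfected parental CHO cell line. Compound: one dose, 5.6 µM nominal. Detection: intracellular calcium via Fluo-8 no-wash fluorescent dye. Measure: % inhibition. Benchmarks: ATP-challenged DMSO wells low, unchallenged DMSO wells high.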
OX1R antag-2 – human HCRTR1 antagonism | CHO/OX1R cells, Fluo-8 calcium fluorescence, orexin A | inhibition, % at 5 µM | actives 0.43% (n = 330,000);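 active = inhibition above its plate's threshold, mean inhibition of all tested compounds on the plate plus 3 SD, cut at about 37% in these data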;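 also: 0% = orexin A challenge wells and 100% = SB-334867-A antagonist wells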
NTR1 ag – activates human neurotensin receptor 1. NTR1-U2OS beta-arrestin-GFP spot imaging, agonist mode. activation, % at 20 µM. actives 0.17% (n = 330,000). AID 493036;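 active = activation at or above 40% of the spot to cytoplasm intensity ratio, with at least 20 cells analyzed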;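 also: 0% = DMSO without peptide and 100% = 100 nM NTR1 peptide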
Target sequence (P30989 whole entry, looked up): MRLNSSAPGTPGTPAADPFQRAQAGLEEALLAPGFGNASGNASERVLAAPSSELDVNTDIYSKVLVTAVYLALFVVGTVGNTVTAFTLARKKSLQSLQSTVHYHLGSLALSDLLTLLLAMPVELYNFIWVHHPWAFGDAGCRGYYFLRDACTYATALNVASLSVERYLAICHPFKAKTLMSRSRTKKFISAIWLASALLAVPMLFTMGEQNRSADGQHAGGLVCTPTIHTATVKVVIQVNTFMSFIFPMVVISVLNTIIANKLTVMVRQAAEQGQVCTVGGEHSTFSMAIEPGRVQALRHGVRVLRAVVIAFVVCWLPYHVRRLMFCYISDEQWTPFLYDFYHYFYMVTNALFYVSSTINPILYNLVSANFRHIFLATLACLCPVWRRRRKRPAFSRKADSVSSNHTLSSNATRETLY
TAAR1 antagonist – human TAAR1 antagonism | Q96RJ0 | CHO RD-HGA16 TAAR1, Fluo-8 calcium fluorescence, antagonist | inhibition, % at 3 µM | actives 1.5% (n = 360,000) | AID 624466;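 active = inhibition above a per-plate cutoff, the mean inhibition of test compounds on that plate plus 3 SD, cut at about 49% in these data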;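 also: 0% = DMSO plus EC80 beta-PEA response and 100% = DMSO alone without agonist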
Target sequence (Q96RJ0 whole entry, looked up): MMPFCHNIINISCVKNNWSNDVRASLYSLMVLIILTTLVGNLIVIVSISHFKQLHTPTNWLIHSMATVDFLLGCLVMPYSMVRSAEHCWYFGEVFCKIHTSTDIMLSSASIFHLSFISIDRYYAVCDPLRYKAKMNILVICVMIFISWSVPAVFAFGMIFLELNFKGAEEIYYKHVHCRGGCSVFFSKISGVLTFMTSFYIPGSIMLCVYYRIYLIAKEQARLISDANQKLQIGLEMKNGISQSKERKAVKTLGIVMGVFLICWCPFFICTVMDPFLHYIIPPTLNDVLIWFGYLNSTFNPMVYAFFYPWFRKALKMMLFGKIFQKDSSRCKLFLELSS
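Test system: hTAAR1-expressing CHO RD-HGA16 cells, Gα16-coupled; Probe or stimulus: EC80 β-phenethylamine stimulus; Compound dosing: single nominal final test compound concentration of 3 µM; Timing: 140 s kinetic read after compound, 140 s after agonist; Signal: Fluo-8 calcium-sensitive fluorescence; Measure: % inhibition of agonist calcium response; Controls: DMSO and EC80 PEA controls.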
TAAR1 agonist – human TAAR1 agonism; Q96RJ0; CHO RD-HGA16 TAAR1, Fluo-8 calcium fluorescence; vehicle wells 0%, saturating PEA agonist 100%; activation, % at 3 µM; actives 0.99% (n = 360,000);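 active = activation above the mean activation of all test compounds in the run plus 3 SD, cut at about 38% in these data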
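Test system: RD-HGA16 (CHO) cells co-expressing Gα16 and hTAAR1 | Doses: Single dose, 3 µM | Schedule: 17-24 h seeding, 75 min 37 °C dye, 30 min RT | Evaluation: % activation from peak over basal fluorescence ratio, DMSO-to-PEA scaled | Technique: Kinetic Fluo-8 calcium fluorescence | Benchmarks: Low control DMSO, high control PEA (EC100)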
OX1R HTRF conf – confirmation of human orexin 1 receptor antagonists, HTRF format; shares compounds with OX1R antag-1; OX1R-expressing cells, HTRF antagonist assay; inhibition, % at 6.6 µM; actives 49% (n = 1,800); AID 492964; in the data active = inhibition above about 55%;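 also: CHO cells expressing OX1R stimulated with orexin A at about EC80; 0% = agonist challenge alone and 100% = reference antagonist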
CHO-K1 HTRF cnt – counter-screen: parental CHO-K1 HTRF response; shares compounds with OX1R antag-1; actives 48% (n = 1,800); AID 493232; parental CHO-K1 cells, HTRF counterscreen; inhibition, % at 6.6 µM; in the data active = inhibition above about 17%;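 also: 0% = agonist challenge with vehicle and 100% = vehicle alone without agonist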
NTR1 ag confirm – confirmation of agonists of human NTR1. shares compounds with NTR1 ag. NTR1-U2OS beta-arrestin-GFP translocation imaging. activation, % at 20 µM. actives 38% (n = 480);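 active = mean activation at 20 µM of at least 40%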;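 also: 0% = DMSO without peptide and 100% = 100 nM NTR1 peptide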
nonsel antag count – nonselective antagonism, TAAR1 counter-screen; inhibition, % at 3 µM; actives 77% (n = 2,400); counterscreen cell line, calcium fluorescence, antagonist mode; shares compounds with TAAR1 antagonist; in the data active = inhibition above about 22%;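 also: CHO-Ga16 host cells stimulated with ATP at an EC80 level; 0% = agonist EC80 plus vehicle and 100% = vehicle without agonist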
TAAR1 antag conf – human TAAR1 antagonism, confirmed | shares compounds with TAAR1 antagonist | TAAR1-expressing cells, fluorescence antagonist read-out | inhibition, % at 3 µM | actives 40% (n = 2,400); in the data active = inhibition above about 49%;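 also: CHO-Ga16 host cells challenged with agonist PEA near its EC80; 0% = agonist at EC80 plus vehicle and 100% = vehicle with no agonist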
Ga16 ag counter-1 – nonselective Ga16 agonist in TAAR1 antagonist counter-screen; shares compounds with TAAR1 antagonist; Ga16-expressing cells, calcium fluorescence, agonist counterscreen; activation, % at 3 µM; actives 18% (n = 2,400); AID 651953; in the data active = activation above about 12%;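 also: 0% = vehicle wells and 100% = saturating stimulus response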
TAAR1 ag counter – counter-screen for human TAAR1 antagonists: TAAR1 agonists; activation, % at 3 µM; AID 651955; hTAAR1 cell line, fluorescence activation, agonist mode; actives 2% (n = 2,400); shares compounds with TAAR1 antagonist; in the data active = activation above about 37%;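 also: CHO cells stably expressing TAAR1 with calcium dye readout; 0% = DMSO vehicle and 100% = full agonist response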
TAAR1 ag conf – confirmation of human TAAR1 agonists | shares compounds with TAAR1 agonist | CHO RD-HGA16 TAAR1, Fluo-8 calcium fluorescence; scaled: DMSO 0%, maximal phenethylamine 100% | activation, % at 3 µM | actives 82% (n = 2,400) | AID 651783;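 active = activation above a cutoff set at the run's mean compound activation plus 3 SD, cut at about 39% in these data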
Ga16 ag counter-2 – counter-screen for TAAR1 agonists: nonselective agonists in parental cells; AID 651787; activation, % at 3 µM; CHO-Ga16 parental, Fluo-8 calcium fluorescence; normalized to maximal ATP response, DMSO zero; shares compounds with TAAR1 agonist; actives 50% (n = 2,400);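 active = activation above the run cutoff, the mean activation over all tested wells plus 3 SD, cut at about 12% in these data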;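 also: 0% = DMSO wells and 100% = maximal ATP response on the peak over basal ratio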
TAAR1 desens – counter-screen for human TAAR1 agonists: agonists that desensitize TAAR1; CHO RD-HGA16 hTAAR1, Fluo-8 calcium, beta-PEA response inhibition; shares compounds with TAAR1 agonist; inhibition, % at 3 µM; actives 46% (n = 2,400);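 active = inhibition above the run cutoff, the mean inhibition of all test compounds plus 3 SD, cut at about 49% in these data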;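 also: beta-PEA stimulus applied at its EC80; loss of beta-PEA calcium signal after compound pretreatment read as receptor desensitization; 0% = DMSO with beta-PEA at EC80 and 100% = DMSO alone without agonist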
Ga16 antag count – counter-screen for TAAR1 agonists: nonselective Ga16 antagonists; actives 39% (n = 2,400); shares compounds with TAAR1 agonist; inhibition, % at 3 µM; CHO-Ga16 ATP-induced calcium, Fluo-8 fluorescence;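 active = inhibition above the plate's mean compound inhibition plus 3 SD, computed per plate, cut at about 22% in these data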;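 also: 0% = EC80 ATP with DMSO and 100% = DMSO wells without ATP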
Active calls of the source: *. This is a sample that favours compounds with a hit; in the whole collection about 4% have one here.

Screening Cc1ccc(NC(=O)C2CCCN(S(=O)(=O)c3cccs3)C2)cc1 (stereo unspecified) returned OX1R antag-1 22, CHO parental Ca -9, OX1R antag-2 -18, NTR1 ag 0, TAAR1 antagonist 13 and TAAR1 agonist 9.
`Cc1c(C(=O)NCc2ccco2)sc2nc(-c3ccccc3)cn12` gave OX1R antag-1 23, CHO parental Ca -10, OX1R antag-2 -12, NTR1 ag -4, TAAR1 antagonist 14 and TAAR1 agonist 8.
Screening C[C@H](NC(=O)CCCOc1ccc(Cl)cc1Cl)c1nnc2ccccn12 returned OX1R antag-1 17, CHO parental Ca 3, OX1R antag-2 -4, NTR1 ag -1, TAAR1 antagonist -19 and TAAR1 agonist 4.
COc1ccc(Cl)cc1N(CC(=O)NCCSc1ccccn1)S(=O)(=O)c1ccccc1 was read as OX1R antag-1 79*, CHO parental Ca -13, OX1R antag-2 10, NTR1 ag 0, TAAR1 antagonist 58*, TAAR1 agonist 11, OX1R HTRF conf 80*, CHO-K1 HTRF cnt 8, nonsel antag count 16, TAAR1 antag conf 32, Ga16 ag counter-1 5 and TAAR1 ag counter 6.
Screening CCC(=O)N1CCN(c2ccc(NC(=O)c3cc4ccccc4o3)cc2Cl)CC1 returned OX1R antag-1 81*, CHO parental Ca 18, OX1R antag-2 11, NTR1 ag 37, TAAR1 antagonist 73*, TAAR1 agonist 25, OX1R HTRF conf 34, CHO-K1 HTRF cnt 7, nonsel antag count 49*, TAAR1 antag conf 66*, Ga16 ag counter-1 13* and TAAR1 ag counter 12.
Screening Oc1ccc(C2=NN(c3ccccc3)C(c3ccc(F)cc3)C2)cc1 (stereo unspecified) returned OX1R antag-1 17, CHO parental Ca 58*, OX1R antag-2 5, NTR1 ag 61*, TAAR1 antagonist -1, TAAR1 agonist 2 and NTR1 ag confirm 11.
Screening O=C1CCN2C=Nc3cccc4ccc1c2c34 returned OX1R antag-1 92*, CHO parental Ca 27, OX1R antag-2 22, NTR1 ag -1, TAAR1 antagonist 32, TAAR1 agonist 109*, OX1R HTRF conf 42, CHO-K1 HTRF cnt 19*, TAAR1 ag conf 31, Ga16 ag counter-2 36*, TAAR1 desens 25 and Ga16 antag count 20.
`COc1ccc(OC)c(NC(=O)Cc2ccc(NC3=NC4CS(=O)(=O)CC4S3)cc2)c1` (stereo unspecified) gave OX1R antag-1 5, CHO parental Ca 0, OX1R antag-2 -5, NTR1 ag 0, TAAR1 antagonist -8 and TAAR1 agonist 1.
For COc1ccccc1NC(=O)C(Sc1ccccc1)c1ccccc1 (stereo unspecified) the results were OX1R antag-1 47, CHO parental Ca 15, OX1R antag-2 -25, NTR1 ag 10, TAAR1 antagonist 7 and TAAR1 agonist -1.
Screening CC[n+]1c(/C=C/c2ccc(OC(C)=O)c(OC)c2)ccc2ccccc21 returned NTR1 ag 0, TAAR1 antagonist -2 and TAAR1 agonist 0.
For O=S(=O)(NCCc1csc(-c2ccccc2)n1)c1ccc2c(c1)OCCO2 the results were OX1R antag-1 83*, CHO parental Ca -14, OX1R antag-2 13, NTR1 ag 2, TAAR1 antagonist 34, TAAR1 agonist 94*, OX1R HTRF conf 64*, CHO-K1 HTRF cnt 1, TAAR1 ag conf 62*, Ga16 ag counter-2 43*, TAAR1 desens 32 and Ga16 antag count 24*.
Screening O=C(Nc1cccc(-c2nc3ncccc3o2)c1)c1cc2ccccc2o1 returned OX1R antag-1 105*, CHO parental Ca -35, OX1R antag-2 1, NTR1 ag 6, TAAR1 antagonist 61*, TAAR1 agonist 16, OX1R HTRF conf 92*, CHO-K1 HTRF cnt 19*, nonsel antag count 28*, TAAR1 antag conf 49*, Ga16 ag counter-1 6 and TAAR1 ag counter 7.
COc1cccc(C(=O)NC(=S)N2CCN(c3ccc(C(F)(F)F)cc3[N+](=O)[O-])CC2)c1 was read as OX1R antag-1 5, CHO parental Ca -15, OX1R antag-2 -16, NTR1 ag 2, TAAR1 antagonist -3 and TAAR1 agonist 5.
Screening COc1ccc(Nc2cc(C)c3c(O)cccc3n2)cc1 returned OX1R antag-1 32, CHO parental Ca -10, OX1R antag-2 -10, NTR1 ag 2, Ga16 ag counter-2 6 and Ga16 antag count 13.
`O=C(CSc1n[nH]c(-c2ccccc2)n1)NC(=O)NCc1ccco1` gave OX1R antag-1 82*, CHO parental Ca -10, OX1R antag-2 -13, OX1R HTRF conf 47, CHO-K1 HTRF cnt 4, Ga16 ag counter-2 1 and Ga16 antag count -4.

Bioassay records: PubChem BioAssay, several laboratories
